From ChEMBL document CHEMBL6127097, “Structure-Guided Discovery of cis-Hexahydro-pyrido-oxazinones as Reversible, Drug-like Monoacylglycerol Lipase Inhibitors” (J Med Chem, 2024) come the findings set out here.

Calls of active or inactive are those of the source. The calls are words filed in the database; no cut-off is given here.

In series [1] the test system is Mus musculus. Briefly: Upregulation of brain 2-AG level in ip dosed mouse measured after 4 hrs. To be noted: dose 3-30 mg/kg. It counts as functional, organism-based. Put shortly: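 Mice dosed i.p. in NaCl/DMSO/TW80 (80/10/10): 3, 10 or 30 mg/kg with sacrifice at 4 h, or 30 mg/kg over a 24 h time course. Brain extract 2-AG and AA were measured by LC/MS.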
Series [2] has as its target T1, Monoglyceride lipase (Mus musculus) (UniProt O35678).
T1 sequence (whole entry): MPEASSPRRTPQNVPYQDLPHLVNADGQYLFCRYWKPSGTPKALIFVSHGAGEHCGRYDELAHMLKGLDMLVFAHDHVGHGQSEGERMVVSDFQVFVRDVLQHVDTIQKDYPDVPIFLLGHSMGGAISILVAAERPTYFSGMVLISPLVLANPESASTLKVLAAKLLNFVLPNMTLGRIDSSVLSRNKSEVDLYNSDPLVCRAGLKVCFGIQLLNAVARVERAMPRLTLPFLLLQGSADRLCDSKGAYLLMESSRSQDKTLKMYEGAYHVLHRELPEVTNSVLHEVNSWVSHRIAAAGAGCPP
Briefly: In vivo receptor occupancy at MAGL receptor in mouse at 30 mg/kg, ip measured after 16 hrs. It counts as functional, organism-based. Put shortly: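 Mice dosed 30 mg/kg i.p. in NaCl/DMSO/TW80 (80/10/10). Brain proteome was prepared at set time points over 24 h and MAGL occupancy read by activity-based protein profiling.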

Series [3] relates to Mus musculus. Briefly: Antiinflammatory activity in LPS-induced CD-1 mouse neuroinflammation model assessed as decrease in brain LCN2 mRNA expression at 30 mg/kg, ip measured after 6 hrs by qRT-PCR analysis. It counts as functional, organism-based. The method in brief: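 CD-1 mice received NaCl + vehicle, LPS (5 mg/kg) + vehicle, or LPS + inhibitor at 30 mg/kg i.p. The vehicle was NaCl/DMSO/Tween 80, 80/10/10. Mice were killed 6 h after compound dosing. LCN2 and IL1b mRNA in cortical brain lysates were quantified by droplet digital qRT-PCR.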

Series [4] deals with T2, Monoglyceride lipase (Homo sapiens) (UniProt Q99685).
T2 sequence (whole entry): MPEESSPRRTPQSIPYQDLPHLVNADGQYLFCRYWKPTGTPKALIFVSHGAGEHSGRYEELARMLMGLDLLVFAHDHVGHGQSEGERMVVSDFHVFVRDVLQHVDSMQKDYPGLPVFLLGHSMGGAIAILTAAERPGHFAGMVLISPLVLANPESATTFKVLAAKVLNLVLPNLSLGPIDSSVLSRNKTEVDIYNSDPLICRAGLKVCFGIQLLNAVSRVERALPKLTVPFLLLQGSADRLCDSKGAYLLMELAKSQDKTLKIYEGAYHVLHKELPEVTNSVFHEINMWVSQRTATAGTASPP
The series is described as follows: Binding affinity to human MAGL assessed as association rate constant by SPR analysis. Put shortly:
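Human or rat MAGL was immobilized by amine coupling without ethanolamine quenching. Runs were done at 18 °C in 10 mM HEPES, 150 mM NaCl, 0.05% P20, 50 µM EDTA, pH 7.4, with 1% DMSO. Single-cycle kinetics used five concentrations, top 1 µM in 2-fold steps, at 30 µL/min, giving kon, koff and Kd.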
On the technique in general: Surface plasmon resonance follows binding to a sensor surface in real time, without labels.

The species named for the next series is Homo sapiens. Briefly: Inhibition of serotonin transporter (unknown origin) at 10 uM relative to control. The method in brief: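 Cerep panel of 50 off-targets, percent inhibition at 10 µM.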
Series [5] deals with T1, Monoglyceride lipase (Mus musculus). Briefly: In vivo receptor occupancy at MAGL receptor in mouse at 10 mg/kg, ip measured after 4 hrs. Type of series: functional, organism-based.
The subject of series [6] is Mus musculus. The series is described as follows: Upregulation of brain 2-AG level in mouse at 30 mg/kg, ip measured after 8 to 24 hrs. To be noted: time 8-24 hrs. Type of series: functional, organism-based. The method in brief: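 Male-unspecified mice received a single i.p. dose of 30 mg/kg. The vehicle was NaCl/DMSO/TW80 (80/10/10): the drug was dissolved in equal parts DMSO and TW80, then diluted with 8 parts normal saline. Brain 2-AG levels were followed over 24 h after dosing and measured by LC/MS in brain extracts.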

Series [7] concerns the target T1, Monoglyceride lipase (Mus musculus). The series is described as follows: In vivo receptor occupancy at MAGL receptor in mouse at 3 mg/kg, ip measured after 4 hrs. It counts as functional, organism-based.
A short description of series [8]: Clearance in mouse microsomes. Type of series: ADME, Microsome.
Series [9] is described as follows: Chemical stability at pH 10 incubated for 2 hrs. It counts as physicochemical. Conditions: buffer, pH 10, 2 h. The method in brief: (§1)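 Compound was held in aqueous buffer at the stated pH for 2 h at 37 °C.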
Series [10] is described as follows: Tmax in Wistar rat at 5 mg/kg, po measured upto 24 hrs by LC-MS/MS analysis. Conditions: in vivo. It counts as ADME, organism-based. Put shortly:
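Male Wistar rats, single dose. i.v. in NMP/0.9% NaCl 30:70; p.o. and i.p. in NMP/HPMC/diisooctyl sulfosuccinate 10:90; 3 per i.v./p.o. group, 6 i.p. K2EDTA plasma sampled 0.083–7 h, plus 24 h for i.v./p.o.; brain and CSF at 1, 2, 7 h (i.p. only). LC-MS/MS, noncompartmental analysis.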

Series [11] is described as follows: Average drug concentration in mouse plasma at 30 mg/kg, ip measured after 4 hrs. It counts as ADME, organism-based. To be noted: in vivo. Put shortly: (§2)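 Mice received 3, 10 or 30 mg/kg i.p. The compound was dissolved in DMSO/Tween 80 (1:1) and diluted with 8 parts saline (NaCl/DMSO/TW80 80/10/10). Plasma was taken 4 h after injection and average concentrations reported.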

The target of another series is T3, Monoglyceride lipase (Mus musculus, UniProt O35678).
T3 sequence (O35678 whole entry): T1 sequence (whole entry)
The series is described as follows: Inhibition of mouse MAGL using native substrate by Rapidfire MS assay.

The nature of series [12]: Clearance in mouse hepatocytes assessed per 10 million cells. Type of series: ADME, cell-based, Hepatocyte. To be noted: read-out: CLH.
A short description of series [13]: Brain-polar-lipids/water distribution coefficient, LIMBA logD brain of the compound at pH 7.4 incubated for 8 hrs by LIMBA.
Series [14] in a line: Chemical stability at pH 1 incubated for 2 hrs. Conditions: buffer, pH 1, 2 h. Type of series: physicochemical. Put shortly:
as §1

The nature of series [15]: Drug concentration in mouse CSF at 30 mg/kg, ip measured after 16 hrs. It counts as ADME, organism-based, Cerebrospinal fluid. To be noted: read-out: Ct.
A short description of series [16]: Average drug concentration in mouse plasma at 3 mg/kg, ip measured after 4 hrs. Type of series: ADME, organism-based. To be noted: in vivo. The method in brief:
as §2

Series [17] can be described thus: Volume of distribution at steady state in Wistar rat at 1 mg/kg, iv measured upto 24 hrs by LC-MS/MS analysis. It counts as ADME, organism-based. Conditions: in vivo, read-out: Vdss. The method in brief:
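Male Wistar rats (N = 3) received a single 1 mg/kg i.v. dose as a solution in NMP/0.9% NaCl (30:70, 2 mL/kg). Blood was drawn at 0.083, 0.25, 0.5, 1, 2, 4, 7 and 24 h onto K2EDTA, and plasma was separated by centrifugation at 3000g for 15 min at 4 °C. Concentrations were measured by LC-MS/MS, and Vss was derived by noncompartmental analysis.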

The next series deals with human P-gp. Briefly: Apparent permeability across apical to basolateral side in pig LLC-PK1 cells expressing human P-gp. It counts as ADME, cell-based, Sus scrofa. The method in brief: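 LLC-PK1 porcine kidney cells transfected with human or mouse P-gp were grown as polarized monolayers on filter membranes. Compound was dosed to the apical side and receiver appearance followed over 3 h at 37 °C. A→B Papp was measured with the P-gp inhibitor zosuquidar present at 1 µM.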

The nature of series [18]: Phototoxicity in mouse 3T3 cells. Conditions: nih3t3. It counts as toxicity, cell-based.

With `O=C1CO[C@H]2CCN(C(=O)N3CCC(Cc4ccc(C(F)(F)F)cc4)CC3)C[C@H]2N1` [listing 1 of 2 here], the Activity entry in the series with Mus musculus [1] was “Dose-Dependent Effect”; in series [2] it was 60%; in [5] it was 79%; in [7] it was 49%. The outcome with Mus musculus [3] was Active. In series [4], the K was 2.5 10^5/M/s. Moreover, the inhibition (as a rule, the relative decrease from the control value, in per cent) in the series filed under Homo sapiens was found to be 57%. In addition, the outcome in the series with Mus musculus [6] was inactive.

Consider `O=C1CO[C@H]2CCN(C(=O)N3CCC(Cc4ccc(C(F)(F)F)cc4)CC3)C[C@H]2N1` [listing 2 of 2 here], for which the microsomal CLint (commonly a measure of how fast metabolising enzymes remove a compound, apart from limits set by blood flow) in [8] is under 10 µL/min/mg. Besides, the Stability result in series [9] and in series [14] was “Stable” in each case. Further, in series [10], the Tmax (commonly the time at which the peak concentration occurs) was found to be 6 h. The Cave was found to be 27765 nM in [11] and 1901 nM in series [16]. In addition, the IC50 (commonly the point on the concentration scale where inhibition reaches its midpoint) against Monoglyceride lipase is 91 nM. Also, the hepatocyte CLint in [12] is 8.9 µL/min/1e6 cells. The molecule further displayed an LIMBA logD brain at 8 h in series [13] of 1.8. In addition, in series [15], the concentration at 16 h came to 48 nM. Besides, in [17], the Vd came to 1.3 L/kg. Also, in the series on human P-gp, the Papp A→B – broadly, how fast a substance crosses the layer from the apical side – was 17.6 ×10⁻⁶ cm/s. Further, the Activity entry in series [18] is on record as “Non-Toxic”.
